Reference: ChEMBL document CHEMBL3734698, “1H-Pyrazolo[3,4-g]hexahydro-isoquinolines as potent GR antagonists with reduced hERG inhibition and an improved pharmacokinetic profile” (Bioorg Med Chem Lett, 2015)
Calls of active or inactive are those of the source. No cut-off for these calls is given here.

Key:
Glucocorticoid receptor [1] = target: T1, Glucocorticoid receptor (Homo sapiens, UniProt P04150); assay: Antagonist activity at glucocorticoid receptor in human HepG2 cells assessed as inhibition of glucocorticoid-induced TAT activity after 24 hrs; format: cell-based
T1 sequence (P04150 whole entry): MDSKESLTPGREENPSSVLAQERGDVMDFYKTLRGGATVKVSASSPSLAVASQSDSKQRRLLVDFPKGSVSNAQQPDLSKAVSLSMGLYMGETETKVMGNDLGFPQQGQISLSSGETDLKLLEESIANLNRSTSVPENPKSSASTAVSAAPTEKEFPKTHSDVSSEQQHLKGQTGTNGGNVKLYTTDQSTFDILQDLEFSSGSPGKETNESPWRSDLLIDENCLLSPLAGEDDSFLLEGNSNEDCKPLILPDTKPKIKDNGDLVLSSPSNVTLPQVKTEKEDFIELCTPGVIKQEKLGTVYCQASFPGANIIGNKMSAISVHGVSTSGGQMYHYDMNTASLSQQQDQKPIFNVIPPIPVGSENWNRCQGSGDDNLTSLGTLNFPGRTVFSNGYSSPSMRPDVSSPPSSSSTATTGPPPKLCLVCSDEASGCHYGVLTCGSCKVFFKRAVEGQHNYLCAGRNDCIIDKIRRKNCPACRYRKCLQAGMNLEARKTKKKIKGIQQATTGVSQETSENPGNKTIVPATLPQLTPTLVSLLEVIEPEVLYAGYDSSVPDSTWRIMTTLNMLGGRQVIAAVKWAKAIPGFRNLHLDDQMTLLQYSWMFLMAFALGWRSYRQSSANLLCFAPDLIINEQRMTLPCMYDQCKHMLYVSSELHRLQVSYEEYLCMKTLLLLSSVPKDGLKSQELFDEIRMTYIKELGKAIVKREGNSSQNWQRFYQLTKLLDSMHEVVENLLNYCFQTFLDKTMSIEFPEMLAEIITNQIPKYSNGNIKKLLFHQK

hERG (KCNH2) [2] = target: T2, hERG (KCNH2) (Homo sapiens, UniProt Q12809); assay: Inhibition of human ERG at 1 uM by patch clamp technique
T2 sequence (Q12809 whole entry): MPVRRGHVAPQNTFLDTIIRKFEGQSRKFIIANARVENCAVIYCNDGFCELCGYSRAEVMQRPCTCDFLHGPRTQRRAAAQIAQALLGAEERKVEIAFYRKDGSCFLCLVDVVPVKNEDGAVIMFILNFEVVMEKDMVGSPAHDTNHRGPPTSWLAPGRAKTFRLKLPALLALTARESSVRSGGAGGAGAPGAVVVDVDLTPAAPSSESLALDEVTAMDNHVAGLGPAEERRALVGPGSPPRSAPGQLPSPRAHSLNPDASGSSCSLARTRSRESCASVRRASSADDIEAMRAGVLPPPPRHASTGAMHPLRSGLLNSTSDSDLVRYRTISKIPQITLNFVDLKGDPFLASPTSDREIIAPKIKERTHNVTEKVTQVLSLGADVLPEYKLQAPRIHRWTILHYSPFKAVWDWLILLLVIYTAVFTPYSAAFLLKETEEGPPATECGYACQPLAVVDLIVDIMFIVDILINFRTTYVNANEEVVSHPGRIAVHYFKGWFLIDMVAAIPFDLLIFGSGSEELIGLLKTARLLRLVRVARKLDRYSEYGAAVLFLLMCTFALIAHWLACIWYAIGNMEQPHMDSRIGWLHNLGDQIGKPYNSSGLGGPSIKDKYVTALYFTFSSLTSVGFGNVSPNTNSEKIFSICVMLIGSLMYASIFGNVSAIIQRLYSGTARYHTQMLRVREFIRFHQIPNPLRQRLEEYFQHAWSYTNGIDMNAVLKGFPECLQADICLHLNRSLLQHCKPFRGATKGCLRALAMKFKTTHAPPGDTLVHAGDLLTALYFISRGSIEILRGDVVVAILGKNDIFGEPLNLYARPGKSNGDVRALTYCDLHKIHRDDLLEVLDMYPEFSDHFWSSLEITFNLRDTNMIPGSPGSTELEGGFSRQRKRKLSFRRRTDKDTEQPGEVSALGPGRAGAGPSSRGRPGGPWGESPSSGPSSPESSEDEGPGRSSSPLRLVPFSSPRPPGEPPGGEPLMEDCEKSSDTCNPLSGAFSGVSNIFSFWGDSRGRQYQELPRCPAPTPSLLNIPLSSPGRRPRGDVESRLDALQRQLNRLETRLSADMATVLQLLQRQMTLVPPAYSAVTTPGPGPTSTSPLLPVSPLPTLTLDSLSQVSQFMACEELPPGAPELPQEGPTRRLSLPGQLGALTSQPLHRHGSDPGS

hERG (KCNH2) [3] = target: T2, hERG (KCNH2); assay: Inhibition of human ERG at 10 uM by patch clamp technique
[4] = Cmax in rat at 5 mg/kg, po; format: ADME, organism-based; parameters: dose 5 mg/kg, route oral; conditions: in vivo
How it was run: (§1)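 Rat pharmacokinetics: oral dosing at 5 mg/kg in 10% DMSO in 0.5% aqueous methyl cellulose. Intravenous dosing at 1 mg/kg in 10% DMSO, 45% PEG400 and 45% propylene glycol. Plasma Cmax was taken after the oral dose and clearance after the iv dose, and oral bioavailability was derived.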

[5] = Clearance in rat at 1 mg/kg, iv; format: ADME, organism-based; conditions: in vivo; how it was run: as §1
Glucocorticoid receptor [6] = target: T1, Glucocorticoid receptor; assay: Binding affinity to human recombinant glucocorticoid receptor by fluorescence polarization assay
[7] = target: Voltage-gated inwardly rectifying potassium channel KCNH2 (Homo sapiens, UniProt Q12809); assay: Inhibition of human ERG by patch clamp technique
Voltage-gated inwardly rectifying potassium channel KCNH2, sequence (Q12809 whole entry): as above

[8] = target: T3, Glucocorticoid receptor (Rattus norvegicus) (UniProt P06536); assay: (§2) Antagonist activity at glucocorticoid receptor in rat primary hepatocytes assessed as inhibition of glucocorticoid-induced TAT activity; format: cell-based; conditions: Hepatocyte
T3 sequence (whole entry): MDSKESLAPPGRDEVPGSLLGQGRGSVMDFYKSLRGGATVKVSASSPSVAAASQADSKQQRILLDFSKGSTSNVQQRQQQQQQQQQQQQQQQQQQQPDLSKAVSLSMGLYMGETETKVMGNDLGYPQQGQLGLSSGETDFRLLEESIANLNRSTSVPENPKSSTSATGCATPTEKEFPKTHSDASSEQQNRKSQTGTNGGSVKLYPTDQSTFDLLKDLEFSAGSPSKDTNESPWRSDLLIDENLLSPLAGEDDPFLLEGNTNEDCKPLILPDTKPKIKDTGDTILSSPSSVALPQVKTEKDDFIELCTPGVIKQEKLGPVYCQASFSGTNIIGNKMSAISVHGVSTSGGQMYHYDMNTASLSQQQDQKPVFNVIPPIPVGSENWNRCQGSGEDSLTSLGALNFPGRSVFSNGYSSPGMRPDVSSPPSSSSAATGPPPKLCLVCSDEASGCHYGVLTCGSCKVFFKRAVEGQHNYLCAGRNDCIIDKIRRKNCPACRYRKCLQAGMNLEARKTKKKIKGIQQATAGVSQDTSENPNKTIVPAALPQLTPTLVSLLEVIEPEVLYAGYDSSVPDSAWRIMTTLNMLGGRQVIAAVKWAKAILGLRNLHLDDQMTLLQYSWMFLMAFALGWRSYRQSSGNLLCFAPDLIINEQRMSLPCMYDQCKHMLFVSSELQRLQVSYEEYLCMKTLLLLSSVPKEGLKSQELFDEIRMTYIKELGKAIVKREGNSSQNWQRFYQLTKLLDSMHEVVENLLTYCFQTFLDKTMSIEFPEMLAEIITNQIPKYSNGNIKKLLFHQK
How it was run: (§3)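 Glucocorticoid receptor antagonism was measured as blockade of dexamethasone-induced tyrosine amino transferase (TAT) activity. Cells were rat H4IIEC3 cells or primary hepatocytes from rat or cynomolgus monkey, as the line specifies.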

Glucocorticoid receptor [9] = target: T4, Glucocorticoid receptor (Rattus norvegicus, UniProt P06536); assay: as §2; format: cell-based, Hepatocyte; how it was run: as §3
T4 sequence (P06536 whole entry): T3 sequence (whole entry)

Glucocorticoid receptor [10] = target: T4, Glucocorticoid receptor; assay: Antagonist activity at glucocorticoid receptor in rat H4IIEC3 cells assessed as glucocorticoid-induced TAT activity; format: cell-based; how it was run: as §3
Rattus norvegicus [11] = assay: Reduction in cortisone-induced glucose level in rat at 30 mg/kg, po bid; format: functional, organism-based
How it was run: (§4)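 Rats received cortisone 30 mg/kg sc once daily for six days. Test agent was given orally twice daily at 30 mg/kg. Glucose and insulin levels were compared with cortisone-only and no-cortisone controls, with mifepristone at the same oral regimen as positive control.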

Rattus norvegicus [12] = assay: Reduction in cortisone-induced insulin level in rat at 30 mg/kg, po bid; format: functional, organism-based; how it was run: as §4
Glucocorticoid receptor [13] = target: T1, Glucocorticoid receptor; assay: Antagonist activity at glucocorticoid receptor in human primary hepatocytes assessed as inhibition of glucocorticoid-induced TAT activity; format: cell-based, Hepatocyte
How it was run: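 Primary human hepatocytes stimulated with dexamethasone to induce tyrosine amino transferase (TAT) activity. Compounds were tested for their ability to block this dexamethasone effect as a measure of GR antagonism. They were also run without dexamethasone to check for TAT induction, a measure of GR agonism. Read-out was TAT activity, reported as K_i.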

[14] = Antagonist activity at glucocorticoid receptor in cynomolgus monkey primary hepatocytes assessed as inhibition of glucocorticoid-induced TAT activity; format: cell-based, Macaca fascicularis; conditions: hepatocyte; how it was run: as §3
Glucocorticoid receptor [15] = target: T4, Glucocorticoid receptor; assay: Agonist activity at glucocorticoid receptor in rat primary hepatocytes assessed as inhibition of glucocorticoid-induced TAT activity; format: cell-based, Hepatocyte
[16] = Agonist activity at glucocorticoid receptor in dog primary hepatocytes assessed as […] TAT activity; format: cell-based; conditions: Canis lupus familiaris, Hepatocyte
[17] = Oral bioavailability in rat at 5 mg/kg; format: ADME, organism-based; conditions: in vivo; how it was run: as §1
Rattus norvegicus [18] = assay: Reduction in olanzapine-induced weight gain in rat at 20 mg/kg, po bid administered for 21 days measured from day 4 of compound dosing; format: functional, organism-based
[19] = target: T3, Glucocorticoid receptor (Rattus norvegicus); assay: Antagonist activity at glucocorticoid receptor in rat primary hepatocytes assessed as inhibition of glucocorticoid-induced TAT activity relative to control; format: cell-based; conditions: Hepatocyte; how it was run: as §3
Hepatocyte [20] = assay: Antagonist activity at glucocorticoid receptor in cynomolgus monkey primary hepatocytes assessed as inhibition of glucocorticoid-induced TAT activity relative to control; format: cell-based; conditions: Macaca fascicularis; how it was run: as §3
[21] = target: T3, Glucocorticoid receptor (Rattus norvegicus); assay: Agonist activity at glucocorticoid receptor in rat primary hepatocytes assessed as inhibition of glucocorticoid-induced TAT activity relative to control; format: cell-based; conditions: Hepatocyte
Hepatocyte [22] = assay: Agonist activity at glucocorticoid receptor in dog primary hepatocytes assessed as […] TAT activity relative to control; format: cell-based; conditions: Canis lupus familiaris

Compound | Ki (Glucocorticoid receptor [1]) [nM] | Cmax [4] [ng/mL] | Ki (Glucocorticoid receptor [6]) [nM] | inhibition at 1 µM (hERG (KCNH2) [2]) [%] | inhibition at 10 µM (hERG (KCNH2) [3]) [%] | also measured
O=C(c1ccccn1)[C@]12Cc3cnn(-c4ccc(F)cc4)c3C=C1CCN(S(=O)(=O)c1cccc(Cl)c1)C2 | 11 | 112 | 0.25 | 14 | 35 | clearance [5]: 70 mL/min/kg
O=C(c1ccccn1)[C@]12Cc3cnn(-c4ccc(F)cc4)c3C=C1CCN(S(=O)(=O)c1ccc(Cl)c(Cl)c1)C2 | 14 | 437 | 0.64 | 7 | 16 | IC50 [7]: > 10000 nM; Efficacy [8]: 74%; Ki (Glucocorticoid receptor [9]): 150 nM; Ki (Glucocorticoid receptor [10]): 8.5 nM; Activity (Rattus norvegicus [11]): Active; Activity (Rattus norvegicus [12]): Active
O=C(c1ccccn1)[C@]12Cc3cnn(-c4ccc(F)cc4)c3C=C1CCN(S(=O)(=O)c1ccc(C(F)(F)F)cc1)C2 [DAZUCORILANT] |  | 375 | 0.16 |  |  | IC50 [7]: 5000 nM; Ki (Glucocorticoid receptor [13]): 100 nM; Ki (Glucocorticoid receptor [9]): 13 nM; Ki [14]: 765 nM; EC50 (Glucocorticoid receptor [15]): 280 nM; EC50 [16]: 1600 nM; bioavailability [17]: 31%; clearance [5]: 11 mL/min/kg; Activity (Rattus norvegicus [18]): Active; Activity (Rattus norvegicus [11]): Active; Activity (Rattus norvegicus [12]): inactive; Imax [19]: 62%; Imax (Hepatocyte [20]): 100%; Emax [21]: 51%; Emax (Hepatocyte [22]): 110%
N#Cc1cccc(S(=O)(=O)N2CCC3=Cc4c(cnn4-c4ccc(F)cc4)C[C@]3(C(=O)c3ccccn3)C2)c1 | 15 |  | 0.14 | 27 | 42 | 
O=C(c1ccccn1)[C@]12Cc3cnn(-c4ccc(F)cc4)c3C=C1CCN(S(=O)(=O)c1ccc(C(F)(F)F)c(F)c1)C2 | 11 | 322 | 0.29 | 8 | 17 | clearance [5]: 28.7 mL/min/kg
COc1cccc(S(=O)(=O)N2CCC3=Cc4c(cnn4-c4ccc(F)cc4)C[C@]3(C(=O)c3ccccn3)C2)c1 | 11.4 |  | 0.19 | 24 | 36 | IC50 [7]: > 19000 nM
CCOC[C@]12Cc3cnn(-c4ccc(F)cc4)c3C=C1CCN(S(=O)(=O)c1ccc(C(F)(F)F)cc1)C2 |  |  |  |  |  | Activity (Rattus norvegicus [18]): Active

Now from value to molecule, other results behind:

Ki (Glucocorticoid receptor [1]) [nM] | Cmax [4] [ng/mL] | Ki (Glucocorticoid receptor [6]) [nM] | Compound | inhibition at 1 µM (hERG (KCNH2) [2]) [%] | inhibition at 10 µM (hERG (KCNH2) [3]) [%] | also measured
260 |  | 0.33 | O=C(c1cncs1)[C@]12Cc3cnn(-c4ccc(F)cc4)c3C=C1CCN(S(=O)(=O)c1ccc(C(F)(F)F)cc1)C2 |  |  | 
52 |  | 0.47 | O=C(c1ncc[nH]1)[C@]12Cc3cnn(-c4ccc(F)cc4)c3C=C1CCN(S(=O)(=O)c1ccc(C(F)(F)F)cc1)C2 |  |  | 
31 |  | 0.17 | O=C(c1ccco1)[C@]12Cc3cnn(-c4ccc(F)cc4)c3C=C1CCN(S(=O)(=O)c1ccc(C(F)(F)F)cc1)C2 |  |  | 
27 |  | 0.41 | O=C(c1cccs1)[C@]12Cc3cnn(-c4ccc(F)cc4)c3C=C1CCN(S(=O)(=O)c1ccc(C(F)(F)F)cc1)C2 |  |  | 
151 |  | 0.83 | O=C(c1cccnc1)[C@]12Cc3cnn(-c4ccc(F)cc4)c3C=C1CCN(S(=O)(=O)c1ccc(C(F)(F)F)cc1)C2 |  |  | 
